According to ChEMBL document CHEMBL4261588, “Breathing new life into West Nile virus therapeutics; discovery and study of zafirlukast as an NS2B-NS3 protease inhibitor” (Eur J Med Chem, 2018):
Activity calls are given as the source filed them. The rule behind the calls is not given here.

Experiments:
[1] = system: West Nile virus; experiment: Inhibition of West Nile virus NS2B-NS3 protease at 60 uM using Mca-KKR-GDap(DNP)AK-NH2 as substrate measured every 30 secs for 20 mins by FRET assay
[2] = Inhibition of West Nile virus NS2B-NS3 protease using Mca-KKR-GDap(DNP)AK-NH2 as substrate measured every 30 secs for 20 mins by FRET assay
Method in brief: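 FRET read-out: protease cleavage of a peptide carrying a fluorophore and a quencher on either side of the cleavage site raises fluorescence in proportion to enzyme activity. IC50 is taken as the inhibitor concentration that lowers enzymatic activity by 50%.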

[3] = system: West Nile virus; experiment: Inhibition of West Nile virus NS2B-NS3 protease using Mca-KKR-GDap(DNP)AK-NH2 as substrate measured every 30 secs for 5 mins in presence of CHAPS by FRET assay
Method in brief: (§1)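 Aggregation counter-screen run in the FRET protease assay, with inhibition followed across a range of detergent concentrations (0-0.2 %) of CHAPS and of Brij35.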

[4] = system: West Nile virus; experiment: Inhibition of West Nile virus NS2B-NS3 protease using Mca-KKR-GDap(DNP)AK-NH2 as substrate measured every 30 secs for 5 mins in presence of Brij35 by FRET assay; method in brief: as §1
[5] = system: West Nile virus; experiment: Mixed inhibition of West Nile virus NS2B-NS3 protease using Mca-KKR-GDap(DNP)AK-NH2 as substrate measured every 30 secs for 10 mins by Lineweaver-burk plot analysis

inhibition [1] [%] | SMILES | other results
4 | Cc1ccccc1S(=O)(=O)NC(=O)c1ccc(NC(=O)OC2CCCC2)cc1 | 
6 | Cn1ccc2cc(NC(=O)OC3CCCC3)ccc21 | 
81 | COc1cc(C(=O)NS(=O)(=O)c2ccccc2)ccc1Cc1cn(C)c2ccc(NC(=O)OC3CCCC3)cc12 | 
12 | CCOC(=O)Nc1ccc2c(c1)c(Cc1ccc(C(=O)NS(=O)(=O)c3ccccc3C)cc1OC)cn2C | 
12 | COC(=O)c1ccc(Cc2cn(C)c3ccc(NC(=O)OC4CCCC4)cc23)c(OC)c1 | 
30 | COc1cc(C(=O)NS(=O)(=O)c2ccccc2C)ccc1Cc1cccc(NC(=O)OC2CCCC2)c1 | 
92 | COc1cc(C(=O)NS(=O)(=O)c2ccccc2C)ccc1Cc1cn(C)c2ccc(NC(=O)Oc3ccccc3)cc12 | IC50 [2]: 22 µM
33 | COc1cc(C(=O)NS(=O)(=O)c2ccccc2C)ccc1Cc1cn(C)c2ccc(NC(=O)CC3CCCC3)cc12 | 
79 | COc1cc(C(=O)NS(=O)(=O)c2ccccc2C)ccc1Cn1ccc2cc(NC(=O)OC3CCCC3)ccc21 | 
 | COc1cc(C(=O)NS(=O)(=O)c2ccccc2C)ccc1Cc1cn(C)c2ccc(NC(=O)OC3CCCC3)cc12 [ZAFIRLUKAST] | inhibition [3]: Active; inhibition [4]: Active; IC50 [2]: 32 µM; inhibition [5]: Active
5 | COC(=O)c1ccc(Cn2ccc3cc(NC(=O)OC4CCCC4)ccc32)c(OC)c1 | 
5 | COc1cc(C(=O)NCc2ccccc2)ccc1Cc1cn(C)c2ccc(NC(=O)OC3CCCC3)cc12 | 
64 | Cc1ccccc1S(=O)(=O)NC(=O)c1ccc(Cc2cn(C)c3ccc(NC(=O)OC4CCCC4)cc23)cc1 | 
